Laboratory results: ChEMBL document CHEMBL4196166 (J Med Chem, 2018)
Active and inactive are the calls of the source. The rule behind the calls is not given here.

How the values were obtained:
[1] = molecular target: T1, Urokinase-type plasminogen activator (Homo sapiens, UniProt P00749); test: Inhibition of human kidney uPA using Z-Gly-Gly-Arg-AMC as substrate measured over 15 mins by fluorescence assay
Trypsin = Trypsin (Homo sapiens, UniProt P07477+P07478+P35030); test: Inhibition of trypsin (unknown origin) at 10 nM to 33.3 uM after 30 mins by gel-based ABPP assay; assay type: protein assay
MDA-MB-231 = test: Cytotoxicity against human MDA-MB-231 cells assessed as reduction in cell viability after 48 hrs by CellTiter 96 Aqueous One solution cell proliferation assay; assay type: functional, cell-based; details: MDA-MB-231, 48 h
In short: (§1)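 Cells grown in DMEM high glucose with 10% heat-inactivated FCS, seeded at 5000/well and left 18 h. Compounds added at 1 nM–100 µM final (0.2% vehicle), n = 4 wells per concentration, with colour blanks. After 48 h, MTS reagent added for 2 h and A490 read. IC50 from a variable-slope sigmoidal fit.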

HepG2 = test: Cytotoxicity against human HepG2 cells assessed as reduction in cell viability after 48 hrs by CellTiter 96 Aqueous One solution cell proliferation assay; assay type: functional, cell-based; details: HepG2, 48 h; in short: as §1
HEK293 = test: Cytotoxicity against HEK293 cells assessed as reduction in cell viability after 48 hrs by CellTiter 96 Aqueous One solution cell proliferation assay; assay type: cell-based; details: Homo sapiens, HEK293, 48 h; in short: as §1
HT-1080 = test: Cytotoxicity against human HT1080 cells assessed as reduction in cell viability after 48 hrs by CellTiter 96 Aqueous One solution cell proliferation assay; assay type: functional, cell-based; details: HT-1080, 48 h; in short: as §1
[2] = molecular target: T2, Epithelial sodium channel subunit alpha (Homo sapiens, UniProt P37088); test: Inhibition of S-3969-stimulated recombinant human ENaC alpha subunit expressed in HEK293 cells at 10 uM preincubated for 5 mins followed by S-3969 stimulation by FLIPR assay; assay type: cell-based; details: hek293, 10 µM
T2 sequence (P37088 whole entry): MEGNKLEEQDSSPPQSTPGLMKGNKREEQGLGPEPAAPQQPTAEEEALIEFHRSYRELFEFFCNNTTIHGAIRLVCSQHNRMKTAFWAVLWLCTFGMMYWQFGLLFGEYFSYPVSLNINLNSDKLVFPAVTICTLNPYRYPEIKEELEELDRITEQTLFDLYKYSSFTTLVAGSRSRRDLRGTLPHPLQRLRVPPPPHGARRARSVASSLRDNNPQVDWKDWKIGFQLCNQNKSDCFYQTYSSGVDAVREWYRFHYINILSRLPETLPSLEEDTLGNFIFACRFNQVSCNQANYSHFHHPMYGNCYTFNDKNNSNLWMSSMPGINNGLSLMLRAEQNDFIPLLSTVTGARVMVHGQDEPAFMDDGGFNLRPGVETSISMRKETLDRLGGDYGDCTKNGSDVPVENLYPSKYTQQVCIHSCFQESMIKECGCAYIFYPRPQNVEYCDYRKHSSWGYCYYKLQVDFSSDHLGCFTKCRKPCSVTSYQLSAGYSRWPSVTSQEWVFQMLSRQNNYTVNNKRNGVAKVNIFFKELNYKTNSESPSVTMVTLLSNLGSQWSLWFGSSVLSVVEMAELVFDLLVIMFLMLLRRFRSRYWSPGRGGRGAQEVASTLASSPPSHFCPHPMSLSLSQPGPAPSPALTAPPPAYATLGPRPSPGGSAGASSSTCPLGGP
In short: (§2)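 HEK-293 cells transfected with human ENaC α, β and γ cDNA together, plated at 20 000 cells/well, incubated overnight at 37 °C. Loaded with membrane-potential red dye for 30 min at 37 °C. Compound preincubated 5 min in HEPES-buffered salt solution (pH 7.4, 0.3% DMSO), then stimulated with 1 µM S-3969, read on FLIPR. Signal normalized to agonist alone (100%) and agonist plus 30 µM benzamil (0%). n = 4 wells.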

[3] = molecular target: T3, Epithelial sodium channel subunit beta (Homo sapiens, UniProt P51168); test: Inhibition of S-3969-stimulated recombinant human ENaC beta subunit expressed in HEK293 cells at 10 uM preincubated for 5 mins followed by S-3969 stimulation by FLIPR assay; assay type: cell-based; details: hek293, 10 µM; in short: as §2
T3 sequence (P51168 whole entry): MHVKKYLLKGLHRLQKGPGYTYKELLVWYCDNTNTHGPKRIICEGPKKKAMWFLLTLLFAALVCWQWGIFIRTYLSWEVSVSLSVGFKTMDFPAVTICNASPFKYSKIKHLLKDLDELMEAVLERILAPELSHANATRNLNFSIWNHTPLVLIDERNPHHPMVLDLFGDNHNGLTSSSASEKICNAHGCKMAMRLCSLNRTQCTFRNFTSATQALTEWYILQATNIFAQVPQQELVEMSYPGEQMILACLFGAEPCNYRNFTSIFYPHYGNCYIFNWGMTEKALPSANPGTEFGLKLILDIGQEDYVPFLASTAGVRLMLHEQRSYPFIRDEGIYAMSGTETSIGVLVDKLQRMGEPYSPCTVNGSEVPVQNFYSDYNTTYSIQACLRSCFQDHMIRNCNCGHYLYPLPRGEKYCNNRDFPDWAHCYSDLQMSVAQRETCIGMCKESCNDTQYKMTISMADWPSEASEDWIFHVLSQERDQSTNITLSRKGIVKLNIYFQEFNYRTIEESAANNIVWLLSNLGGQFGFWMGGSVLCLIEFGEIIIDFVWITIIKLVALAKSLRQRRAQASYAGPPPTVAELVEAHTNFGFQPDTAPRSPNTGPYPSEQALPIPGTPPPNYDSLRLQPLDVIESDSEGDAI

[4] = molecular target: T4, Epithelial sodium channel subunit gamma (Homo sapiens, UniProt P51170); test: Inhibition of S-3969-stimulated recombinant human ENaC gamma subunit expressed in HEK293 cells at 10 uM preincubated for 5 mins followed by S-3969 stimulation by FLIPR assay; assay type: cell-based; details: hek293, 10 µM; in short: as §2
T4 sequence (P51170 whole entry): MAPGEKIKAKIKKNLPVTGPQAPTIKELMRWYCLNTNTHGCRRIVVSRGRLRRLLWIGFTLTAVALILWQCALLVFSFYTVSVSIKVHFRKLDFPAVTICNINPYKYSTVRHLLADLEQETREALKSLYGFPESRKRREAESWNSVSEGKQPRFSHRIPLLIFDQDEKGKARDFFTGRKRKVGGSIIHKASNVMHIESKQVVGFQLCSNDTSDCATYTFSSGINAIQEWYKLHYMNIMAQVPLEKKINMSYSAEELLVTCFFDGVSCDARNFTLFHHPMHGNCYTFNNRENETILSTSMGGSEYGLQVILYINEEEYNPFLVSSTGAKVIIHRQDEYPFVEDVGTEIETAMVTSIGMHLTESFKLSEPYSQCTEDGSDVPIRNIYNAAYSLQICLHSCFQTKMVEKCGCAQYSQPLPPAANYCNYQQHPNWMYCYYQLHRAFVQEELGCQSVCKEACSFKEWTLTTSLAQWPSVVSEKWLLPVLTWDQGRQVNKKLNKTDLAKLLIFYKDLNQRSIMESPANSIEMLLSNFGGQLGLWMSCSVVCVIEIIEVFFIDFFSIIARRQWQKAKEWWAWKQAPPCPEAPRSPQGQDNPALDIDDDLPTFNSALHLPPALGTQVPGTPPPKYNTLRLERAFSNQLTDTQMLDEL

[5] = molecular target: T1, Urokinase-type plasminogen activator; test: Inhibition of human kidney uPA after 30 mins by gel-based ABPP assay
Homo sapiens = test: Antimetastatic activity against human PSC xenografted in BALB/c nu/nu mouse co-implanted with human AsPC1 cells assessed as reduction in metastasis lesions in liver at 75 mg/kg, po administered twice per week via gavage measured after 28 days post first dose by microscopic analysis; assay type: functional, organism-based
In short: (§3)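 Female athymic BALB/c nu/nu mice, 6–8 weeks old. 1×10^6 AsPC-1 and 1×10^6 human pancreatic stellate cells in 50 µL PBS injected into the pancreatic tail. Treatment randomized on day 7 (n = 4/group) for 4 weeks: 10 mg/kg/day ip in 50 mM sodium acetate pH 5.5/10% DMSO/1% Kolliphor HS-15, or gemcitabine 75 mg/kg by oral gavage twice weekly, or vehicle. At kill, liver scored for visible macrometastases, fixed in formalin, and 4 µm sections stained with H&E. Chi-square test.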

ASPC1 = test: Antimetastatic activity against human AsPC1 cells xenografted in BALB/c nu/nu mouse co-implanted with human PSC assessed as reduction in metastasis lesions in liver at 75 mg/kg, po administered twice per week via gavage measured after 28 days post first dose by microscopic analysis; assay type: functional, organism-based; in short: as §3
[6] = molecular target: T1, Urokinase-type plasminogen activator; test: Inhibition of human kidney uPA using chromogenic H-D-Ile-L-Pro-L-Arg-p-nitoraniline as substrate by fluorescence assay
In short: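 Enzyme was uPA from human kidney cells at 10 nM final. […] Absorbance change at 405 nm gave initial rates. IC50 from a sigmoidal fit of % residual activity vs log concentration.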

[7] = molecular target: Tissue-type plasminogen activator (Homo sapiens, UniProt P00750); test: Inhibition of tPA (unknown origin) using chromogenic H-D-Ile-L-Pro-L-Arg-p-nitoraniline as substrate by […]
Plasminogen = Plasminogen (Homo sapiens, UniProt P00747); test: Inhibition of plasmin (unknown origin) using chromogenic H-D-Ile-L-Pro-L-Arg-p-nitoraniline as substrate by […]
Prothrombin = Prothrombin (Homo sapiens, UniProt P00734); test: Inhibition of thrombin (unknown origin) using chromogenic H-D-Ile-L-Pro-L-Arg-p-nitoraniline as substrate by […]
Plasma kallikrein = Plasma kallikrein (Homo sapiens, UniProt P03952); test: Inhibition of human plasma kallikrein using chromogenic L-pyroGlu-L-Pro-L-Arg-p-nitroaniline as substrate by fluorescence assay
Coagulation factor XI = Coagulation factor XI (Homo sapiens, UniProt P03951); test: Inhibition of factor 11a (unknown origin) using chromogenic L-pyroGlu-L-Pro-L-Arg-p-nitroaniline as substrate by […]
Coagulation factor X = Coagulation factor X (Homo sapiens, UniProt P00742); test: Inhibition of factor 10a (unknown origin) using chromogenic H-D-Ile-L-Pro-L-Arg-p-nitoraniline as substrate by fluorescence assay
[8] = molecular target: Vitamin K-dependent protein C (Homo sapiens, UniProt P04070); test: Inhibition of activated protein C (unknown origin) using chromogenic L-pyroGlu-L-Pro-L-Arg-p-nitroaniline as substrate by fluorescence assay
Sequence of Vitamin K-dependent protein C (P04070 43-197 limits assumed): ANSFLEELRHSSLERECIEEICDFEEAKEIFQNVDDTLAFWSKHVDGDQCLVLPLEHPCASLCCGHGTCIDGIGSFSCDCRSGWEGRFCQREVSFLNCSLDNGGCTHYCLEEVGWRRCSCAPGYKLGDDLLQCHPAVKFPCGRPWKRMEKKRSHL
Sequence of Vitamin K-dependent protein C (P04070 212-461 limits assumed): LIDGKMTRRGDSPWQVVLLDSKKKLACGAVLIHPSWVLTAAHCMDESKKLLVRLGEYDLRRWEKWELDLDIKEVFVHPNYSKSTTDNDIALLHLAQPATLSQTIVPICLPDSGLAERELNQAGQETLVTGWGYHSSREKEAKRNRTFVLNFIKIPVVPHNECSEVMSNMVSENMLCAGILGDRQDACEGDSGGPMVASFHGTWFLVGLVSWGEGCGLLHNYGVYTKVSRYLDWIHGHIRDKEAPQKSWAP

Sequence of Plasma kallikrein (P03952 20-390 limits assumed): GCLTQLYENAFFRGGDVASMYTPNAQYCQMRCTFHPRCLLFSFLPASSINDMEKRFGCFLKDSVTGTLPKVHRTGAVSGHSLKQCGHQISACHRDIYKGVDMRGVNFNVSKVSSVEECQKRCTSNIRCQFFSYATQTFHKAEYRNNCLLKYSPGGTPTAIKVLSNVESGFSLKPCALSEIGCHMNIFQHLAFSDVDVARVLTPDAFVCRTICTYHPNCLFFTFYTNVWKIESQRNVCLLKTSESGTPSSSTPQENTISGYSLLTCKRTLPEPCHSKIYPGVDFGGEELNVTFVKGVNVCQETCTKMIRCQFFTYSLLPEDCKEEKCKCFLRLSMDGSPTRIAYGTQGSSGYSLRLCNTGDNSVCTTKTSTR
Sequence of Plasma kallikrein (P03952 391-638 limits assumed): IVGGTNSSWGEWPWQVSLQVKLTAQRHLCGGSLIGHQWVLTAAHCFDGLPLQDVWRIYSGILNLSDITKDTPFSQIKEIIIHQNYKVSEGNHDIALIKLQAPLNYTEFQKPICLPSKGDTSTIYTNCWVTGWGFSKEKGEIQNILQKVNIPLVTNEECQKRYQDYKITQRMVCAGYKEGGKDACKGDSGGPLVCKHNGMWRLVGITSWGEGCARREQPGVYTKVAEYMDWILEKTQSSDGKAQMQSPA
Sequence of Plasminogen (P00747 97-580 limits assumed): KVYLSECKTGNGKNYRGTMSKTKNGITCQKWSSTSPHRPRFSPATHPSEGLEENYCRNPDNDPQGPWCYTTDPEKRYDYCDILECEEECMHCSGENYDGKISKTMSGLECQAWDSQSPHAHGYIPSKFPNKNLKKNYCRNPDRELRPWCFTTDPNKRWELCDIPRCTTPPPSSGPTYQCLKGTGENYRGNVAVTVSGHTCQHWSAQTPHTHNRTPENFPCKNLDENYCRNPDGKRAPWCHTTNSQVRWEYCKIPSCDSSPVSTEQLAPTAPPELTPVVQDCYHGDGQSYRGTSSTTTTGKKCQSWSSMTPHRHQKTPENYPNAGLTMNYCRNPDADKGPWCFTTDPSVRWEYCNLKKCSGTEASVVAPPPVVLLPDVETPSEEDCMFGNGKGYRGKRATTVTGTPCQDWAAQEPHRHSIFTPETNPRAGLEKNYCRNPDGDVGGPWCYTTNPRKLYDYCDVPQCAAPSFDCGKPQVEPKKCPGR
Sequence of Plasminogen (P00747 581-810 limits assumed): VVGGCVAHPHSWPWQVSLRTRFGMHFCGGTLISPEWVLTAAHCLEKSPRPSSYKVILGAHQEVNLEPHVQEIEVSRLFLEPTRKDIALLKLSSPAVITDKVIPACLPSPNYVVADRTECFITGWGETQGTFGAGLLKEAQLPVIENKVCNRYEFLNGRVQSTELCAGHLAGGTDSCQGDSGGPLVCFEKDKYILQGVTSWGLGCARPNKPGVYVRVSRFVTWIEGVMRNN
Sequence of Coagulation factor X (P00742 41-179 limits assumed): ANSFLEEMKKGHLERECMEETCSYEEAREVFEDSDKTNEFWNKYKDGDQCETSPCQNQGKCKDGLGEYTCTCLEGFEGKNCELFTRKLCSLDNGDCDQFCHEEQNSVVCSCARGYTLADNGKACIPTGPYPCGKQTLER
Sequence of Coagulation factor X (P00742 235-488 limits assumed): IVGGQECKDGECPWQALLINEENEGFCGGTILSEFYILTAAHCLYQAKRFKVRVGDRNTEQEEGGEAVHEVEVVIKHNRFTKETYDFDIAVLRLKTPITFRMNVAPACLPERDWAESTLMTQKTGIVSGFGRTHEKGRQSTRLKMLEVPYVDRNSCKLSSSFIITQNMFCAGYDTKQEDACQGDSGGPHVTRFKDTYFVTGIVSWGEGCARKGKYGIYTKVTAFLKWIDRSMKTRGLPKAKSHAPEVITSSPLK
Sequence of Coagulation factor XI (P03951 19-387 limits assumed): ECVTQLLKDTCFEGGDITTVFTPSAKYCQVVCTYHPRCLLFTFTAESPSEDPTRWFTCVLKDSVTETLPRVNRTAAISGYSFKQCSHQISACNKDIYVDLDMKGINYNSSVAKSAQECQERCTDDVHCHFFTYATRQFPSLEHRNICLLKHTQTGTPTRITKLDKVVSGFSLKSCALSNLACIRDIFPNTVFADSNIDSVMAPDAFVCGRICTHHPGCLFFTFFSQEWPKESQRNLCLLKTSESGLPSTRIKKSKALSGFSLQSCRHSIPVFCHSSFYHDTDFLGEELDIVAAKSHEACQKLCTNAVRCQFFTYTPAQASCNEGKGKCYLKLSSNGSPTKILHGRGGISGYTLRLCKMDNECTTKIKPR
Sequence of Coagulation factor XI (P03951 388-625 limits assumed): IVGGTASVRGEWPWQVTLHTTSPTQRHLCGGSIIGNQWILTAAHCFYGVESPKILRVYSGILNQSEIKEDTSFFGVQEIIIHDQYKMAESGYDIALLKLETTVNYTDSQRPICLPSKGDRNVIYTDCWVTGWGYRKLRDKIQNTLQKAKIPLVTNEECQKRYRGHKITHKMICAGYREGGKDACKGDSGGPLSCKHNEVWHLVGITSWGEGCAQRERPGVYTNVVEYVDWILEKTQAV
Sequence of Tissue-type plasminogen activator (P00750 whole entry): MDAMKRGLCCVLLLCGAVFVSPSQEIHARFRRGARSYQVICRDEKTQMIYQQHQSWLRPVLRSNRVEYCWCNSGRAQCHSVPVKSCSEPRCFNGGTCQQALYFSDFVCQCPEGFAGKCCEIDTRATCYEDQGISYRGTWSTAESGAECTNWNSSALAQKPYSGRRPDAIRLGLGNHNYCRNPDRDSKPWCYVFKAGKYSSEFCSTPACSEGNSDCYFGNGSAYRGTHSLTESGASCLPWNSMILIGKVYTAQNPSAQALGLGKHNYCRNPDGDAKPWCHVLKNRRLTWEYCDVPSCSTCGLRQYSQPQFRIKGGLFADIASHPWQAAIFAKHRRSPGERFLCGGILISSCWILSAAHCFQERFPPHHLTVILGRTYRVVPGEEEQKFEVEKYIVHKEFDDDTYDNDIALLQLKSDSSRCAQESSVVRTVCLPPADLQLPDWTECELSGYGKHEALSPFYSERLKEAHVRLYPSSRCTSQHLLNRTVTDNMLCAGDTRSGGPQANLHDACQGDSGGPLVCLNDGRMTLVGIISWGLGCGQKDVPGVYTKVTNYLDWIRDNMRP

N=C(N)NC(=O)c1nc(-c2cncc3ccccc23)c(N2CCCCCC2)nc1N
Ki [1]: 3540 nM

N=C(N)NC(=O)c1nc(-c2cncnc2)c(N2CCCCCC2)nc1N
Ki [1]: 108 nM
inhibition (Trypsin): Active
IC50 (MDA-MB-231): > 100000 nM
IC50 (HepG2): > 100000 nM
IC50 (HEK293): > 100000 nM
IC50 (HT-1080): 37100 nM
inhibition (INH) [2]: Not Active
inhibition (INH) [3]: Not Active
inhibition (INH) [4]: Not Active
inhibition [5]: Active

N=C(N)NC(=O)c1nc(-c2ccc(C(F)(F)F)cc2)c(N2CCCCCC2)nc1N
Ki [1]: 4260 nM
inhibition (INH) [2]: Not Active
inhibition (INH) [3]: Not Active
inhibition (INH) [4]: Not Active

CSc1ccc(-c2nc(C(=O)NC(=N)N)c(N)nc2N2CCCCCC2)cc1
Ki [1]: 16400 nM

N=C(N)NC(=O)c1nc(-c2cc3ccccc3s2)c(N2CCCCCC2)nc1N
Ki [1]: 3310 nM

N=C(N)NC(=O)c1nc(-c2cnc(NCCO)nc2)c(N2CCCCCC2)nc1N
Ki [1]: 41 nM

CNc1ncc(-c2nc(C(=O)NC(=N)N)c(N)nc2N2CCCCCC2)cn1
Ki [1]: 43 nM

N=C(N)NC(=O)c1nc(-c2ccc3c(c2)OCO3)c(N2CCCCCC2)nc1N
Ki [1]: 934 nM

Nc1ccn([C@@H]2O[C@H](CO)[C@@H](O)C2(F)F)c(=O)n1
Activity (Homo sapiens): Active
Activity (ASPC1): Active

N=C(N)NC(=O)c1nc(Nc2ncccn2)c(N2CCCCCC2)nc1N
Ki [1]: 228 nM

N=C(N)NC(=O)c1nc(-c2ccco2)c(N2CCCCCC2)nc1N
Ki [1]: 156 nM

CC(C)Nc1ncc(-c2nc(C(=O)NC(=N)N)c(N)nc2N2CCCCCC2)cn1
Ki [1]: 42 nM

COc1ccc(-c2nc(C(=O)NC(=N)N)c(N)nc2N2CCCCCC2)c(OC)n1
Ki [1]: 884 nM

Cn1cc(-c2nc(C(=O)NC(=N)N)c(N)nc2N2CCCCCC2)cn1
Ki [1]: 508 nM

COc1ccc(-c2nc(C(=O)NC(=N)N)c(N)nc2N2CCCCCC2)c(OC)c1
Ki [1]: 2200 nM

COc1ncc(-c2nc(C(=O)NC(=N)N)c(N)nc2N2CCCCCC2)c(OC)n1
Ki [1]: 42 nM

N=C(N)NC(=O)c1nc(-c2cnn(CCN3CCOCC3)c2)c(N2CCCCCC2)nc1N
Ki [1]: 658 nM

N=C(N)NC(=O)c1nc(-c2cccs2)c(N2CCCCCC2)nc1N
Ki [1]: 2420 nM

N=C(N)NC(=O)c1nc(-c2cc3ccccc3[nH]2)c(N2CCCCCC2)nc1N
Ki [1]: 5670 nM
inhibition (INH) [2]: Not Active
inhibition (INH) [3]: Not Active
inhibition (INH) [4]: Not Active

N=C(N)NC(=O)c1nc(-c2cccnc2F)c(N2CCCCCC2)nc1N
Ki [1]: 1780 nM

N=C(N)NC(=O)c1nc(-c2cnc(N)nc2)c(N2CCCCCC2)nc1N
Ki [1]: 21 nM

COc1cc(-c2nc(C(=O)NC(=N)N)c(N)nc2N2CCCCCC2)c(OC)nn1
Ki [1]: 315 nM

N=C(N)NC(=O)c1nc(-c2cc3c(F)cccc3o2)c(N2CCCCCC2)nc1N
Ki [1]: 88 nM
IC50 [6]: 430 nM
IC50 [7]: > 20000 nM
IC50 (Plasminogen): > 20000 nM
IC50 (Prothrombin): > 20000 nM
IC50 (Plasma kallikrein): 16700 nM
IC50 (Coagulation factor XI): 23300 nM
IC50 (Coagulation factor X): > 50000 nM
IC50 [8]: > 50000 nM
IC50 (MDA-MB-231): 3200 nM
IC50 (HepG2): 68400 nM
IC50 (HEK293): 12000 nM
IC50 (HT-1080): 2100 nM

COc1cc(OC)cc(-c2nc(C(=O)NC(=N)N)c(N)nc2N2CCCCCC2)c1
Ki [1]: 1320 nM

N=C(N)NC(=O)c1nc(-c2ccccc2)c(N2CCCCCC2)nc1N
Ki [1]: 5020 nM

N=C(N)NC(=O)c1nc(-c2ccsc2)c(N2CCCCCC2)nc1N
Ki [1]: 1030 nM

N=C(N)NC(=O)c1nc(-c2ccoc2)c(N2CCCCCC2)nc1N
Ki [1]: 166 nM
